Source: PMC7199185 (ACS applied materials & interfaces, 2019)
≈ marks a conversion by molar mass, not a printed value.

Experiments:
[1] = test system: E coli K12 biofilm; assay: Biofilm formation inhibition, crystal violet staining; assay type: cell-based, Escherichia coli; settings: at 2 ug/mL
[2] = test system: Acinetobacter baumannii ATCC 19606; assay type: cell-based; settings: ATCC 19606, pH 7
[3] = test system: HCEC (Immortalized Human Colonic Epithelial Cell); assay type: cell-based; settings: 24 h
[4] = test system: Candida albicans ATCC 90028; assay type: cell-based; settings: ATCC 90028, pH 7
[5] = test system: Staphylococcus aureus ATCC 43300 MRSA; assay type: cell-based; settings: ATCC 43300, pH 7
[6] = test system: Psedomonas aeruginosa ATCC 27853; assay type: cell-based, Pseudomonas aeruginosa; settings: ATCC 27853, pH 7
[7] = Zeta potential; assay type: physicochemical; settings: Aqueous solution of 2 mmolar concentration in pH 7
[8] = test system: HaCaT (Immortalized Human Keratinocyte); assay type: cell-based; settings: 24 h
[9] = test system: Klebsiella pneumoniae ATCC 700603; assay type: cell-based; settings: ATCC 700603, pH 7
[10] = test system: Cryptococcus neoformans var. grubii H99 ATCC 20882; assay type: cell-based; settings: ATCC 20882, pH 7
[11] = test system: Escherichia coli ATCC 25922; assay type: cell-based; settings: ATCC 25922, pH 7
[12] = test system: S. aureus JE2 biofilm; assay: Biofilm formation inhibition, crystal violet staining; assay type: cell-based, Staphylococcus aureus; settings: at MIC
Summary of the method: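 S. aureus JE2 initial inocula were exposed to test compound in two-fold dilutions from 16 to 4 μg/mL, with vancomycin or gentamicin at 4 to 1 μg/mL as comparators. Biofilm formed was quantified by crystal violet staining.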

**Q.** For CNC(C)C1CCC(N)C(OC2C(N)CC(N)C(OC3OCC(C)(O)C(NC)C3O)C2O)O1 (stereo not shown) [Gen, Gentamicin], which “reduction of E coli biofilm formation” value [1] is on record?
**A.** about 54. 3%

**Q.** Which results are given for CCCCCCCC(=O)NCCCC[C@H](NC(=O)CCCCCCC)C(=O)N[C@@H](CCCCN)C(=O)N[C@@H](CCCCN)C(=O)N[C@@H](CCCCN)C(=O)N[C@@H](CCCCN)C(=O)N[C@@H](CCCCN)C(N)=O [PA 8]?
**A.** MIC Ab (A. baumannii ATCC 19606) [2]: >32 µg/mL; IC50 HCEC [3]: 19.3 µg/mL (≈ 18.6 µM); MIC Ca (C. albicans ATCC 90028) [4]: >32 µg/mL; MIC Sa (S. aureus ATCC 43300 MRSA) [5]: >32 µg/mL; MIC Pa (P. aeruginosa ATCC 27853) [6]: >32 µg/mL; Zeta potential [7]: 18.83 ± 1.69 mV; IC50 HaCaT [8]: 40.4 µg/mL (≈ 38.9 µM); MIC Kp (K. pneumoniae ATCC 700603) [9]: >32 µg/mL; MIC Cn (C. neoformans var. grubii H99 ATCC 20882) [10]: >32 µg/mL; MIC Ec (E. coli ATCC 25922) [11]: >32 µg/mL

**Q.** With CCCCCCCCCCCCCCCCCC(=O)NCCCC[C@H](NC(=O)CCCCCCCCCCCCCCCCC)C(=O)N[C@@H](CCCCN)C(=O)N[C@@H](CCCCN)C(=O)N[C@@H](CCCCN)C(=O)N[C@@H](CCCCN)C(=O)N[C@@H](CCCCN)C(N)=O [PA 9] as the compound, how does the Zeta potential [7] read?
**A.** 41.40 ± 1.05 mV

**Q.** With CN[C@H](CC(C)C)C(=O)N[C@H]1C(=O)N[C@@H](CC(N)=O)C(=O)N[C@H]2C(=O)N[C@H]3C(=O)N[C@H](C(=O)N[C@H](C(=O)O)c4cc(O)cc(O)c4-c4cc3ccc4O)[C@H](O)c3ccc(c(Cl)c3)Oc3cc2cc(c3O[C@@H]2O[C@H](CO)[C@@H](O)[C@H](O)[C@H]2O[C@H]2C[C@](C)(N)[C@H](O)[C@H](C)O2)Oc2ccc(cc2Cl)[C@H]1O [Van, Vancomycin] as the compound, how does the “reduction of MRSA biofilm formation” value [12] read?
**A.** up to 92.80 ± 0.68%
